proCasp3 act – activators of human procaspase-3; activation, % at 8.5 µM; hit rate 0.11% among 330,000; recombinant procaspase-3 D3A, Ac-DEVD-pNA absorbance 405 nm;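 active means activation above the mean of all tested compounds plus 3 SD, cut at about 21% in these data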;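 further: 0% = DMSO alone and 100% = DMSO wells spiked with extra 5 µM PC-3 D3A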
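Assay system: Procaspase-3 D3A mutant, all three cleavage aspartates alanine. Buffer or medium: Zinc-free HEPES saline buffer with Triton X-100. Times: 1 h compound preincubation, 2 h substrate hydrolysis at 25 °C. Measured by: 405 nm absorbance of p-nitroaniline, reads at 0 and 120 min. Read-out basis: percent activation relative to control range. Replicates: singlicate.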
p-CIP stab down – lowers stability of the mouse p/CIP coactivator protein; decrease of EGFP signal, % at 10 µM; F442A p/CIP-EGFP cells, EGFP fluorescence, 16 h; hit rate 0.01% among 290,000;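 active means EGFP signal decrease of at least 30% at 10 µM or well 3 SD below plate mean, unless failing retest; inactive means the rest, including hits failing retest or dose response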
Hep lipid drop – modulators of hepatic lipid droplet formation. AML12 mouse hepatocytes, oleate lipid droplets, BODIPY imaging. inhibition, % at 6.5 µM. hit rate 0.4% among 240,000;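 active means lipid droplet intensity inhibited by at least 50%, with more than 500 cells counted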
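material = mouse AML12 hepatocyte cell line, fixed after treatment | also added = 100 µM oleic acid challenge | doses = compound at 6.5 µM only | schedule = overnight exposure | technique = Image-based BODIPY and DAPI two-channel analysis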
proCasp7 act – counter-screen for procaspase-3 activators: activators of human procaspase-7 | P55210 | recombinant procaspase-7, Ac-DEVD-pNA absorbance 405 nm; D23A/D198A/D206A triple mutant, cannot self-cleave; scale: DMSO 0, 5 µM enzyme 100 | activation, % at 8.5 µM | hit rate 0.093% among 330,000;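 active means percent activation above the screen-wide mean plus 3 SD, cut at about 25% in these data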
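System: Uncleavable procaspase-7 mutant enzyme; Amount: 2 µM procaspase-7 mutant as dispensed; Schedule: 1 h compound preincubation, 2 h substrate cleavage, 25 °C; Measured by: 405 nm absorbance of p-nitroaniline; Evaluation: percent activation from buffer-corrected 0–120 min absorbance change; Control set: low DMSO alone, high DMSO plus 5 µM PC-7.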
GAA850 FXN act – frataxin GAA850 promoter activation | activation, % at 6 µM | AID 540364 | HEK293 lucGAA850 FXN promoter luciferase reporter, 24 h; percent of 10 µM SAHA response | hit rate 0.56% among 360,000;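 active means activation above the average of all compounds screened plus 3 SD, cutoff fixed separately per campaign, cut at about 7.5% in these data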;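 further: 0% = DMSO wells and 100% = 10 µM SAHA wells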
Rce1 inh – inhibitors of yeast Ras-converting enzyme; Q03530; yeast membranes, quenched prenylated peptide cleavage fluorescence; calls only; hit rate 0.27% among 290,000; AID 2563;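 active means fall in fluorescence gain of 50% or more versus controls, with final raw signal at or below 3038400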;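 further: plate controls were neutral control wells for no effect and wells lacking membranes for full effect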
Starred values were filed as active, the others as inactive; i = inactive; . = not tested or not shown; + = active, no number. Shown are actives, neighbours in structure and some others; about 1.2% of the full set was active somewhere.

SMILES	proCasp3 act	p-CIP stab down	Hep lipid drop	proCasp7 act	GAA850 FXN act	Rce1 inh
CCN(CC)c1ccc(/C=N/NC(=O)Nc2ccccc2)cc1	2	-1	3	1	3	i
CC(OC(=O)c1ccc2c(=O)n3c(nc2c1)CCC3)C(=O)NC1CCCCC1C (centres undefined)	1	1	25	1	1	+
CS(=O)(=O)/C(C#N)=C/c1cccn1S(=O)(=O)c1cccc2ccccc12	.	.	.	.	0	.
COc1cccc(C2CC(c3cccs3)=NN2C(=O)CSc2nc3c(cnn3-c3ccc(F)cc3)c(=O)[nH]2)c1OC (centres undefined)	-8	-5	7	4	1	+
Cc1ccc2nc3c(c(N)c2c1)CCN3C	0	-2	-13	-13	2	+
O=Cc1cc(N=Nc2ccc(S(=O)(=O)O)cc2)ccc1O	-20	.	.	-3	1	i
Cc1cc(N)c2cc(NC(=O)/C=C/c3ccccc3Cl)ccc2n1	5	-4	28	-2	0	+
Cc1cccc(-c2noc(-c3csc([C@@H]4C[C@H](O)[C@@H](CO)O4)n3)n2)c1	.	.	.	.	2	.
Cc1ccc(-c2csc3ncn(C(C)C(=O)O)c(=O)c23)cc1 (centres undefined)	6	-6	-5	-10	0	i
Cc1cc2nn(-c3cccc4ccccc34)nc2cc1NC(=O)c1cccs1	16	-17	.	12	1	+
O=C(CCNS(=O)(=O)c1ccc2[nH]c(=O)oc2c1)NCc1ccccc1	13	-5	14	11	2	+
Cc1cc(=O)oc2cc(OC(C)C(=O)NCc3ccccn3)ccc12 (centres undefined)	5	-6	-7	2	0	i
CN(C)C(=S)NC(=S)Nc1ccc2ccccc2c1	.	.	.	.	17*	.
N#Cc1c(N2CCN(C(=O)c3ccccc3)CC2)nc(-c2ccccc2)c2c1CCCC2	12	-2	-31	18	2	+
Cc1cc(C)n(CC(=O)NC2CCCCC2C)c(=O)c1C#N (centres undefined)	-8	.	.	2	0	+
Cc1nc2ccc(S(=O)(=O)CCC(=O)NCCc3ccccc3)cc2s1	.	.	.	.	-2	.
COc1ccc(-c2c(C)oc3c(CN4CCN(C)CC4)c(O)ccc3c2=O)cc1	5	-17	25	0	3	+
CC(C)(C)c1ccc(C(=O)Nc2c3c(nn2C(C)(C)C)CS(=O)(=O)C3)cc1	1	-2	12	-5	2	i
CCOc1cccc(-c2c(C(=O)N/N=C/c3cccs3)nnn2-c2nonc2N)c1	-9	-10	-4	5	-1	+
COc1ccc(-c2nc(NC(=O)c3ccc(OCC(=O)N4CCOCC4)c(OC)c3)sc2C)cc1	-3	-20	96*	7	-1	i
CC1=C(C(=O)N(C(C)C)C(C)C)CC(CC(=O)NC2CCCC2)C(=O)N1Cc1ccccc1 (centres undefined)	.	.	.	.	-1	.
CCOc1ccc(CN(CC)C(=O)c2ccc3c(c2)[nH]c(=O)c(=O)n3CC)cc1OC	8	-1	-1	3	1	i
O=C(c1cnc2n(c1=O)CCS2)N1CCN(C(c2ccccc2)c2ccc(Cl)cc2)CC1 (centres undefined)	1	-18	.	5	-4	+
Cc1nc(N)sc1N=Nc1ccc(F)cc1	-16	16	-2	-16	9.7*	i
Cc1c(CCC(=O)O)c(=O)oc2cc(OCc3cccc(F)c3)ccc12	0	-2	.	0	0	+
SMILES	proCasp3 act	p-CIP stab down	Hep lipid drop	proCasp7 act	GAA850 FXN act	Rce1 inh
COc1cccc(/C=C/C(=C2/C(=O)N(c3ccccc3)N=C2C)c2ccc(C)cc2)c1OC	5	-8	74*	9	1	i
CCCc1[nH]nc2c1C(c1cc(OC)cc(OC)c1)C(C#N)=C(N)O2 (centres undefined)	-11	-3	-9	-12	-2	i
Cc1noc(/C=C/N(C)C)c1S(=O)(=O)N1CCCC(C(=O)NCc2cccs2)C1 (centres undefined)	0	2	.	5	0	i
COc1ccc(C2Nc3ccccc3C(=O)N2Cc2ccccc2)cc1COc1ccccn1 (centres undefined)	-4	3	.	7	-2	+
CCNC(=S)NNC(=O)CCn1cc(C)cn1	-6	-11	0	-6	0	+
COc1ccc2c(c1)c1ncn(CCN3CCCC3)c(=O)c1n2C	0	-8	.	1	-2	+
CCOc1ccc(S(=O)(=O)N(CC(=O)NCc2ccncc2)c2ccc(C)cc2)cc1	7	-3	-8	13	-2	i
CCNc1nc(C)c(CN(C(C)=O)c2ccccc2)nc1C#N	1	0	-37	-1	2	+
Cc1[nH]c(=O)c(C#N)c(C)c1CCC(=O)NCc1ccc(Cl)cc1	-7	-2	-16	-7	5	i
Cc1c2c(n3c(nc4ccccc43)c1C#N)N(CCCN(C)C)CC2	-1	-2	33	-4	0	+
CC(OC(=O)c1ccc(S(C)(=O)=O)c([N+](=O)[O-])c1)C(=O)NC1C2CC3CC(C2)CC1C3 (centres undefined)	.	.	.	.	2	.
CCC1CCCCN1CCCNC(=O)c1cc2c(=O)oc3ccc(C)cc3c2s1 (centres undefined)	14	-22	-5	-12	-1	i
CCCCNC(=O)c1ccc2nc(CC)c(N(CC)CCOC)n2c1	.	.	.	.	2	.
Cc1cccc(/C=N/NC(=O)c2ccc(Br)cc2)c1	5	4	32	7	4	+
CC(C)c1c(C(=O)N/N=C/c2c[nH]c3ccccc23)nnn1-c1nonc1N	-1	-5	-14	-10	0	+
O=C(NCC1CCCO1)c1cc2cc(Cl)ccc2[nH]1 (centres undefined)	2	-8	5	-1	3	i
CN(C)c1ccc(/C=N/NC(=S)NCc2ccccc2)cc1	90*	-5	.	32*	2	i
COc1cc2c(cc1OC)/C(=C/C(=O)c1ccc(F)cc1)NCC2	2	5	-16	12	4	i
COC(=O)CS(=O)(=O)c1nnc([C@H](Cc2ccccc2)NC(=O)OC(C)(C)C)o1	-7	-12	3	-4	15*	i
CC1CC(O)C2C3(C)CCCC2(COC3=O)C12CCC1(CCOC1=O)O2 (centres undefined)	.	.	.	.	-2	.
CCCCCCCCCC[N+](C)(C)CC/C=C1/c2ccccc2Sc2ccc(Cl)cc21	-9	-18	.	-1	0	+
CC1(C(=O)Nc2cccc3cccnc23)CCN1Cc1ccc(-c2ccccc2)o1 (centres undefined)	.	.	.	.	-1	.
CCN(Cc1ccccc1)S(=O)(=O)c1ccc(C(=O)N(CCCN(C)C)c2nc3c(C)c(C)ccc3s2)cc1	0	.	.	4	0	+
Cc1ccc(Nc2n[nH]c(=S)s2)cc1	.	.	.	.	0	.
CC(C)Cn1c(N)c(C(=O)COC(=O)/C=C/c2ccccc2)c(=O)n(C)c1=O	-12	.	.	-1	-2	i
Cc1cc(C)nc(NC(=O)/C=C/c2ccccc2Cl)n1	-7	2	-3	3	0	i

Source: PubChem BioAssay (several laboratories)
